bCat KO growth: beta-catenin-lacking colon tumor cell growth suppression. 140,000 compounds, 1.5% hits. HCT116 beta-catenin knockout viability, CellTiter-Glo, 60 h; active compounds read low. viability, % at 10 µM. AID 818;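 active = viability at or under a set limit, the compound median less 4 SD, cut at about 6% in these data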
PTEN del growth: PTEN-deleted cell growth suppression | HCT116 PTEN-null viability, CellTiter-Glo, 60 h; active compounds read low | viability, % at 10 µM | 140,000 compounds, 1.2% hits | AID 827;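 active = viability at or below a set limit, 4 SD under the median of all tested compounds, cut at about 3.7% in these data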;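 also: PTEN knockout HCT116 line with beta catenin targeted HCT116 as companion control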
Lung fibro prol: blocks proliferation of human lung fibroblasts; 85,000 compounds, 1.1% hits; LL 47 human lung fibroblast viability, ATP luminescence; active compounds read low; viability, % at 10 µM;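 active = viability at or below 50% in the single dose screen; inactive = viability above 50%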;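 also: compound exposure lasted 72 h before the ATP readout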
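Material: human lung fibroblast line LL 47, low passage; Evaluation: viability percentage against median untreated-cell control; Buffer or medium: 15% FBS in IMEM; Incubation: 72 h compound exposure at 37 °C after overnight plating; Dosing: 0.1% DMSO in all compound wells; Measured by: CellTiter-Glo luminescence.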
H69AR inhibit: growth inhibitors of human H69AR lung tumor cells; 85,000 compounds, 6% hits; viability, % at 10 µM; H69AR lung tumor viability, ATP luminescence, 72 h; active compounds read low;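 active = viability at or below 40%; inactive = viability above 40%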;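 also: multidrug resistant small cell line overexpressing MRP-1 efflux transporter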
HUVEC prolif 384: human endothelial cell proliferation inhibition; HUVEC proliferation, CellTiter-Glo luminescence, 72 h; active compounds read low; viability, % at 10 µM (by protocol); 86,000 compounds, 1.1% hits;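 active = viability at or below 30%; inactive = viability above 30%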
Large screens that a line does not name were inactive. The sample as a whole holds a higher share of hits than the screen did.

N#Cc1cc(Oc2cccc3cccnc23)c(-n2nnc3ccccc32)cc1C#N	H69AR inhibit 17.8
COc1ccc(-n2ncc3c(NCCCN4CCOCC4)ncnc32)cc1	none
O=C(COC(=O)CCCSc1nc2ccccc2[nH]1)Nc1ccc(Cl)cc1	none (no result: Lung fibro prol, H69AR inhibit, HUVEC prolif 384)
C1CCC(C(CC2CCCCN2)C2CCCCC2)CC1 (stereo not drawn)	bCat KO growth 1.5, PTEN del growth 2.2, Lung fibro prol 1.8, H69AR inhibit 1.3, HUVEC prolif 384 1.6
O=C(Nc1cccc(C(F)(F)F)c1)Nc1ccc(N2CCCC2)c(S(=O)(=O)Nc2ccccc2Cl)c1	bCat KO growth 1.5, PTEN del growth 1.5 (no result: Lung fibro prol, H69AR inhibit, HUVEC prolif 384)
CCN(CC)c1nc(C#N)cc(-c2ccc(OC)cc2)n1	H69AR inhibit 31.9
CNc1nc(-c2ccccn2)nnc1-c1ccccc1	Lung fibro prol 13, HUVEC prolif 384 11
CC1(C)Cc2c(C#N)c(SCC(=O)c3ccccc3)nc(N3CCOCC3)c2CO1	Lung fibro prol 48
Cc1cccc(-n2nnc(C(=O)NC3CCCc4ccccc43)c2N)c1 (stereo not drawn)	H69AR inhibit 19.2
O=C(NNc1nc2cc3c(cc2s1)OCO3)c1cccc(F)c1	bCat KO growth 0.6, PTEN del growth 0.2 (no result: Lung fibro prol, H69AR inhibit, HUVEC prolif 384)
Cc1[nH]c2ccccc2c1/C=N/Nc1ccc([N+](=O)[O-])cc1S(=O)(=O)Nc1ccc(Cl)cc1	none (no result: Lung fibro prol, H69AR inhibit, HUVEC prolif 384)
Cc1cc(N2CCOCC2)nc2ccc(NC(=O)CCC(=O)N3CCCC(C)C3)cc12 (stereo not drawn)	none (no result: Lung fibro prol, H69AR inhibit, HUVEC prolif 384)
O=C(Cc1cccc2ccccc12)NC(NC(=S)Nc1ccccc1Cl)C(Cl)(Cl)Cl (stereo not drawn)	none (no result: Lung fibro prol, H69AR inhibit, HUVEC prolif 384)
COc1cccc(N2CCN(c3ncnc4c3cnn4-c3ccc(C)cc3C)CC2)c1	bCat KO growth 1.7, PTEN del growth 3.1, Lung fibro prol 33, HUVEC prolif 384 2.2
CCOc1cc(/C=C\c2[nH]c(=O)[nH]c(=O)c2[N+](=O)[O-])ccc1OC(C)CC (stereo not drawn)	HUVEC prolif 384 15.3
COc1ccc(-c2c3c(nc4sc(C(=O)Nc5ccccc5)c(N)c24)CCC3)cc1	H69AR inhibit 30 (no result: bCat KO growth, PTEN del growth)
CCOC(=O)c1c(NC(=O)c2ccc(Cl)s2)sc(C)c1C	H69AR inhibit 33 (no result: bCat KO growth, PTEN del growth)
CC(Nc1nc(N2CCCCC2)nc2ccccc12)c1ccccc1 (stereo not drawn)	bCat KO growth 4.2, Lung fibro prol 21, H69AR inhibit 3.2, HUVEC prolif 384 3.6
Cc1nc(N)sc1-c1csc(Nc2ccccn2)n1	none
CCOC(=O)c1ccc(N2C(=O)CC(Nc3ccc(CCO)cc3)C2=O)cc1 (stereo not drawn)	none
Cc1cc(C)n(CC(=O)NCc2cc(-c3nn(C)c(=O)c4ccccc34)ccc2C)n1	H69AR inhibit 30
Cc1ccccc1-c1nc(CN2CCC(C(=O)NCCC3=CCCCC3)CC2)c(C)o1	bCat KO growth 2.4, PTEN del growth 2.4, H69AR inhibit 28, HUVEC prolif 384 4.8
COc1ccc(-c2csc(N(CC3CCCO3)C(=O)c3ccco3)n2)cc1 (stereo not drawn)	none
COc1ccc(C2C(C(=O)NCc3ccccc3)=C(C)Nc3ncnn32)cc1OC (stereo not drawn)	none
CC(C)(C)c1ccc(/C=N/OCC(=O)NCc2ccc(F)cc2)cc1	none (no result: Lung fibro prol, H69AR inhibit, HUVEC prolif 384)
Cc1ccc2c(c1)NC(=O)C(CC(=O)NCCCN1CCCCC1)O2 (stereo not drawn)	none
Cc1ccc(Nc2c(N)c(=O)oc3ccccc23)cc1	H69AR inhibit 13
CCCCCCn1c(SCC(=O)c2c(N)n(C)c(=O)n(C)c2=O)nc2ccccc21	Lung fibro prol 40, H69AR inhibit 24
CCCCN(C(=O)CSc1nnc(-c2ccccc2OC)n1C)c1c(N)n(Cc2ccccc2)c(=O)[nH]c1=O	none (no result: Lung fibro prol, H69AR inhibit, HUVEC prolif 384)
Cn1cc(C(=O)c2ccc(Cl)cc2Cl)cc1C(=O)N/N=C(\N)COc1ccc(Cl)cc1Cl	H69AR inhibit 18
Cc1ccc(-c2ccccc2NC(=O)CCl)o1	H69AR inhibit 0.1
COCCCN(C(=O)c1ccco1)c1nc(-c2cc(OC)ccc2OC)cs1	none
COc1ccccc1-c1nnc2n1N=C(C(C)(C)C)CS2	none
N#C/C(=C\c1ccc(OCc2ccccc2)cc1)C(=O)Nc1nc2c(s1)CCN(Cc1ccccc1)C2	Lung fibro prol 17, H69AR inhibit 22, HUVEC prolif 384 13
COc1ccc(CN(CCO)CCO)cc1[N+](=O)[O-]	none (no result: Lung fibro prol, H69AR inhibit, HUVEC prolif 384)
CCOC(=O)c1c(NC(=O)C2COc3ccccc3O2)sc(C(C)=O)c1C (stereo not drawn)	H69AR inhibit 21, HUVEC prolif 384 23
Cc1cc(C(F)F)nn1CC(=O)NCc1ccccc1F	none
Cc1cccc(C)c1OCC(O)CN1CCC(CN2C(=O)c3cccc4cccc(c34)C2=O)CC1 (stereo not drawn)	bCat KO growth 1.1, PTEN del growth 1.2 (no result: Lung fibro prol, H69AR inhibit, HUVEC prolif 384)
Cc1ccc(NC2=Nc3ccccc3N3C2=Nc2c(c(C)nn2-c2ccccc2)C3c2ccc(O)c(O)c2)cc1 (stereo not drawn)	bCat KO growth 1.2, PTEN del growth 1.1, Lung fibro prol 37, H69AR inhibit 16, HUVEC prolif 384 15
COCCOC(=O)c1[nH]c2c(c1C)C(=O)CC(c1ccc(F)cc1)C2 (stereo not drawn)	H69AR inhibit 25
COc1cc(NC(=O)COC(=O)/C=C/c2c(C)nn(C3CCS(=O)(=O)C3)c2Cl)cc(OC)c1OC (stereo not drawn)	none (no result: Lung fibro prol, H69AR inhibit, HUVEC prolif 384)
CCC(C)NC(=O)c1ccccc1NC(=O)COc1ccc(OC)cc1 (stereo not drawn)	H69AR inhibit 32
CCOc1cc2[nH]c(=O)n(Cc3ccc(C(=O)NCCOC)cc3)c(=O)c2cc1OCC	none
O=C(COc1ccc(C(=O)c2ccccc2)cc1)NCC(=O)Nc1ccccc1Br	none (no result: Lung fibro prol, H69AR inhibit, HUVEC prolif 384)
CC1CCCC(C)N1C(=O)Cn1cc(/C=C2/C(=O)Nc3ccccc32)c2ccccc21 (stereo not drawn)	H69AR inhibit 23
COc1ccc(Nc2nc(N3CCCC3)nc3ccccc23)c(OC)c1	bCat KO growth 1.4, PTEN del growth 1.4, H69AR inhibit 2.1
CC1CC(N(C(=O)c2ccco2)c2ccccc2)c2ccccc2N1 (stereo not drawn)	H69AR inhibit 15
N/C(=N\S(=O)(=O)c1cccs1)c1ccccc1	none
O=C(c1c(O)c2ccccc2oc1=O)C1CCCCC1	none
CC(C)NC(=S)N1CCN(S(=O)(=O)c2cccc(C(F)(F)F)c2)CC1	none (no result: Lung fibro prol, H69AR inhibit, HUVEC prolif 384)
COC(=O)c1[nH]c2cc(C)ccc2c1NC(=O)CN1CCCc2ccccc21	bCat KO growth 5.5 (no result: Lung fibro prol, H69AR inhibit, HUVEC prolif 384)
CCOC(CNC(=O)c1cccn2c(=O)c3cc(Cl)ccc3nc12)OCC	H69AR inhibit 38
COC(=O)c1sc(NC(=O)/C=C/c2ccc(C)o2)nc1C	none (no result: Lung fibro prol, H69AR inhibit, HUVEC prolif 384)
CC(C)(C)c1ccc(-c2noc(CCC(=O)NCC3CCCO3)n2)cc1 (stereo not drawn)	none
O=C(N/N=C/c1ccccc1OC(=O)c1ccc2c(c1)OCO2)c1cccc(F)c1	bCat KO growth 5.0, PTEN del growth 3.4 (no result: Lung fibro prol, H69AR inhibit, HUVEC prolif 384)
C/C(=N/NC(=O)c1ccc2nc[nH]c2c1)c1cccs1	none (no result: Lung fibro prol, H69AR inhibit, HUVEC prolif 384)
CCOc1cc(-c2nc3ccccn3c2NCC2CCCO2)ccc1O (stereo not drawn)	H69AR inhibit 28
Cn1c(=O)n(CCc2ccccc2)c(=O)c2c1nc1n2CCCN1CCc1ccccc1	Lung fibro prol 46, HUVEC prolif 384 3.7
